{"data": "Measurements gathered from unrelated publications", "target": "Mitogen-activated protein kinase kinase kinase 11 (MAP3K11, Homo sapiens, UniProt Q16584)"}
{"SMILES": "Cn1cc(-c2cc(F)cc(N3CCn4c(cc5c4CCCC5)C3=O)c2CO)cc(Nc2ccc(N3CCN(C4COC4)CC3)cn2)c1=O", "read-out": "enzyme activity", "mode": "inhibitor", "tested at": "0.1 µM", "endpoint": "inhibition", "result": "0%"}
{"SMILES": "N#CC1(c2ccccn2)CCN(Cc2cc(C(=O)O)c(=O)n3ccccc23)CC1", "read-out": "cell-free assay", "technique": "competition with immobilised ligand", "tested at": "1 µM", "endpoint": "remaining binding", "result": "100%"}
{"SMILES": "O=c1[nH]c2ccccc2n1C1CCN(Cc2ccc(-c3[nH]c4cc5ncnc5cc4nc3-c3ccccc3)cc2)CC1", "read-out": "cell-free assay", "tested at": "0.5 µM", "endpoint": "remaining signal", "result": "94.6%"}
{"SMILES": "Cn1cc(-c2cccc(N3CCc4c(sc5c4CC(C)(C)C5)C3=O)c2CO)cc(Nc2ccncn2)c1=O", "read-out": "enzyme activity", "mode": "inhibitor", "tested at": "1 µM", "endpoint": "inhibition", "result": "-4%"}
{"SMILES": "Cc1nn(C)cc1-c1nc2c(N3CCN(Cc4ccc(Cl)cc4)CC3)c(Cl)cnc2[nH]1", "read-out": "binding", "technique": "competition with immobilised ligand", "tested at": "1 µM", "endpoint": "remaining binding", "result": "9.8%"}
{"SMILES": "COc1ncccc1-c1cnn2ccc(N3CCN(C(=O)OC(C)C)CC3)nc12", "read-out": "binding", "technique": "competition with immobilised ligand", "tested at": "1 µM", "endpoint": "remaining binding", "result": "76%"}
{"SMILES": "CC(C)(C)c1cc(C=C(C#N)C#N)cc(Br)c1O", "read-out": "enzyme activity", "mode": "inhibitor", "tested at": "0.5 µM", "endpoint": "remaining activity", "result": "97.4%"}
{"SMILES": "Cn1cncc1[C@](O)(COc1ccc(C#N)cc1-c1ccc(OC(F)(F)F)cc1)c1ccc(C#N)cc1", "read-out": "cell-free assay", "technique": "competition with immobilised ligand", "tested at": "1 µM", "endpoint": "remaining binding", "result": "86%"}
{"SMILES": "Nc1ncc(-c2nc(N3CCOCC3)nc(N3CCOCC3)n2)c(C(F)F)n1", "read-out": "binding", "technique": "competition with immobilised ligand", "tested at": "10 µM", "endpoint": "remaining binding", "result": "47%"}
